Source: ChEMBL document CHEMBL5154634, “A Modular Synthetic Route Involving N-Aryl-2-nitrosoaniline Intermediates Leads to a New Series of 3-Substituted Halogenated Phenazine Antibacterial Agents” (J Med Chem, 2021)
≈ marks a conversion by molar mass, not a printed value. Calls of active or inactive are those of the source. The rule behind the calls is not given here.

Key:
[1] = test system: Staphylococcus aureus; experiment: Antibacterial activity against methicillin-resistant Staphylococcus aureus BAA-1707 assessed as bacterial growth inhibition incubated for 16 hrs by broth microdilution susceptibility test; type: functional
Outline: (§1)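 CLSI broth microdilution with 11 twofold dilutions (0.05–50 μM). About 10^5 cells per well from a log-phase culture. DMSO vehicle up to 0.5% v/v. At least three independent experiments.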

[2] = test system: Staphylococcus epidermidis; experiment: Antibacterial activity against methicillin-resistant Staphylococcus epidermidis ATCC 35984 assessed as bacterial growth inhibition incubated for 16 hrs by broth microdilution susceptibility test; type: functional; outline: as §1
[3] = test system: Enterococcus faecium; experiment: Antibacterial activity against vancomycin-resistant Enterococcus faecium ATCC 700221 assessed as bacterial growth inhibition incubated for 16 hrs by broth microdilution susceptibility test; type: functional
Outline: (§2)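 CLSI broth microdilution with 11 twofold dilutions (0.05–50 μM). Medium was LB for the staphylococci and BHI for VRE 700221. About 10^5 cells per well from a log-phase culture. […] DMSO vehicle up to 0.5% v/v. At least three independent experiments.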

[4] = Binding affinity to Fe2+ assessed as compound-Fe2+ complex formation by UV-vis spectroscopy
[5] = Dissociation constant, pKa of the compound at 125 uM by UV-vis spectrophotometric analysis; type: physicochemical
Outline: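 Compound at 125 μM final in phosphate buffers (KH₂PO₄/Na₂HPO₄) in 1:1 water/methanol, pH 4.07–9.66; ammonium hydroxide added for pH above 9.80. UV-vis scans 200–800 nm to find λmax of phenol and phenolate forms. Absorbance at each λmax plotted against pH.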

[6] = test system: Staphylococcus aureus; experiment: Antibacterial activity against methicillin-resistant Staphylococcus aureus BAA-44 assessed as bacterial growth inhibition incubated for 16 hrs by broth microdilution susceptibility test; type: functional; outline: as §2
[7] = test system: Enterococcus faecalis; experiment: Antibacterial activity against Enterococcus faecalis OG1RF ATCC 47077 assessed as bacterial growth inhibition incubated for 16 hrs by broth microdilution susceptibility test; type: functional
[8] = test system: Mycobacterium tuberculosis; experiment: Antibacterial activity against Mycobacterium tuberculosis H37Ra ATCC 25177 assessed as bacterial growth inhibition incubated for 7 days by absorbance based analysis; type: functional; details: H37Ra ATCC 25177, 168 h, time 7 day
Outline: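 H37Ra grown 2 weeks in Middlebrook 7H9, then diluted to OD600 0.01. Compounds added in twofold dilutions, final 0.024–50 μM, with 0.5% DMSO and streptomycin as positive control. Incubated 7 days at 37 °C. MIC is the lowest concentration with no growth, with OD600 recorded. At least three independent experiments.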

[9] = test system: Mycobacterium tuberculosis; experiment: Antibacterial activity against Mycobacterium tuberculosis CDC1551 assessed as bacterial growth inhibition incubated for 5 days by luminescence based analysis; type: functional; details: CDC1551, 120 h, time 5 day
Outline: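 Bioluminescent Mtb-lux CDC1551 reporter grown in Middlebrook 7H9 with 0.05% Tween 80, 10% OADC and kanamycin to OD600 0.4–0.8, then diluted to OD600 0.02. Added to twofold drug dilutions (0.003–200 μM). Incubated 5 days at 37 °C, 5% CO2. Luminescence read against 1% DMSO and 10 μM rifampicin controls to give % growth inhibition. MIC taken from a modified Gompertz fit.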

[10] = test system: HeLa; experiment: Cytotoxicity against human HeLa cells assessed as reduction in cell viability incubated for 24 hrs by LDH release assay; type: toxicity, cell-based
Outline: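 HeLa cells in DMEM with 10% FBS, treated at 70–80% confluence with 25, 50 and 100 μM for 24 h. LDH in supernatant measured by 30 min reaction at room temperature, then stop solution and absorbance at 490 nm. Controls: 2% Triton X-100 (maximum), medium only, DMSO vehicle. Three independent experiments.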

[11] = test system: J774; experiment: Cytotoxicity against mouse J774 cells assessed as reduction in cell viability […] by Alamar blue assay; type: toxicity, cell-based
[12] = test system: HepG2; experiment: Cytotoxicity against human HepG2 cells assessed as reduction in cell viability […] by Alamar blue assay; type: toxicity, cell-based
[13] = test system: Staphylococcus aureus; experiment: Bactericidal activity against methicillin-resistant Staphylococcus aureus BAA-1707 planktonic cells assessed as planktonic eradication incubated for 24 hrs followed by incubation for overnight in fresh medium by Calgary biofilm device assay; type: functional
Outline: (§3)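 Calgary biofilm device. Biofilms grown 24 h at 37 °C in TSB with 0.5% glucose, then challenged 24 h with twofold compound dilutions. 20 μL of challenge medium transferred into fresh TSB with 0.5% glucose and incubated overnight at 37 °C. MBC is the concentration with no visible turbidity. At least three independent experiments.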

[14] = test system: Staphylococcus aureus; experiment: Antibiofilm activity against methicillin-resistant Staphylococcus aureus BAA-1707 biofilms assessed as biofilm eradication incubated for 24 hrs followed by incubation for 24 hrs in fresh medium by Calgary biofilm device assay; type: functional
Outline: (§4)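 Calgary biofilm device. Mid-log culture diluted 1000-fold in TSB with 0.5% glucose; biofilms grown on pegs 24 h at 37 °C. Pegs washed and challenged with twofold compound dilutions for 24 h at 37 °C, then moved to fresh medium for 24 h. MBEC is the lowest concentration leaving wells non-turbid. At least three independent experiments.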

[15] = test system: Erythrocyte; experiment: Hemolytic activity against human RBC at 200 uM measured after 1 hr; type: toxicity, cell-based
Outline: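 2% hRBCs exposed to compound at 200 μM final, added from DMSO stock, for 1 h at 37 °C. Supernatant OD read at 405 nm. Hemolysis normalized between DMSO (0%) and Triton X (100%); three independent experiments.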

[16] = test system: Staphylococcus epidermidis; experiment: Bactericidal activity against methicillin-resistant Staphylococcus epidermidis ATCC 35984 planktonic cells assessed as planktonic eradication incubated for 24 hrs followed by incubation for overnight in fresh medium by Calgary biofilm device assay; type: functional; outline: as §3
[17] = test system: Enterococcus faecium; experiment: Bactericidal activity against methicillin-resistant vancomycin-resistant Enterococcus faecium ATCC 700221 planktonic cells assessed as planktonic eradication incubated for 24 hrs followed by incubation for overnight in fresh medium by Calgary biofilm device assay; type: functional; outline: as §3
[18] = test system: Enterococcus faecium; experiment: Antibiofilm activity against methicillin-resistant vancomycin-resistant Enterococcus faecium ATCC 700221 biofilms assessed as biofilm eradication incubated for 24 hrs followed by incubation for 24 hrs in fresh medium by Calgary biofilm device assay; type: functional; outline: as §4
[19] = test system: Enterococcus faecalis; experiment: Antibiofilm activity against Enterococcus faecalis OG1RF ATCC 47077 biofilms assessed as biofilm eradication incubated for 24 hrs followed by incubation for 24 hrs in fresh medium by Calgary biofilm device assay; type: functional
Outline: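 Calgary biofilm device. Biofilms grown 24 h at 37 °C in BHI from mid-log culture diluted 1000-fold. Pegs washed and then challenged 24 h with twofold serial dilutions. Pegs moved to fresh BHI for 24 h recovery. MBEC = lowest concentration leaving no turbidity; at least three independent experiments.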

[20] = test system: Staphylococcus aureus; experiment: Antibiofilm activity against methicillin-resistant Staphylococcus aureus BAA-44 biofilms assessed as biofilm eradication incubated for 24 hrs followed by incubation for 24 hrs in fresh medium by Calgary biofilm device assay; type: functional; outline: as §4
[21] = test system: Staphylococcus epidermidis; experiment: Antibiofilm activity against methicillin-resistant Staphylococcus epidermidis ATCC 35984 biofilms assessed as biofilm eradication incubated for 24 hrs followed by incubation for 24 hrs in fresh medium by Calgary biofilm device assay; type: functional; outline: as §4
[22] = test system: Enterococcus faecalis; experiment: Bactericidal activity against […] Enterococcus faecalis OG1RF ATCC 47077 planktonic cells assessed as planktonic eradication incubated for 24 hrs followed by incubation for overnight in fresh medium by Calgary biofilm device assay; type: functional
Outline: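 Calgary biofilm device in BHI. Biofilms grown 24 h at 37 °C and challenged 24 h with twofold compound dilutions. Challenge medium subcultured 1:10 into fresh BHI overnight at 37 °C. MBC is the concentration with no turbidity. At least three independent experiments.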

[23] = test system: Staphylococcus aureus; experiment: Antibacterial activity against methicillin-resistant Staphylococcus aureus clinical isolate 1 assessed as bacterial growth inhibition; type: functional
[24] = test system: Staphylococcus aureus; experiment: Antibacterial activity against methicillin-resistant Staphylococcus aureus clinical isolate 2 assessed as bacterial growth inhibition; type: functional
[25] = test system: Staphylococcus aureus; experiment: Antibacterial activity against methicillin-resistant Staphylococcus aureus 129 assessed as bacterial growth inhibition; type: functional
[26] = test system: Staphylococcus aureus; experiment: Antibacterial activity against methicillin-resistant Staphylococcus aureus 147 assessed as bacterial growth inhibition; type: functional
[27] = test system: Staphylococcus aureus; experiment: Antibacterial activity against methicillin-resistant Staphylococcus aureus 138 assessed as bacterial growth inhibition; type: functional
[28] = test system: Staphylococcus aureus; experiment: Antibacterial activity against methicillin-resistant Staphylococcus aureus 156 assessed as bacterial growth inhibition; type: functional

Row | SMILES | MIC [2] | MIC [3] | pKa at 125 µM [5] | MIC [6] | MIC [7] | MIC [8] | MIC [9] | IC50 [10] | IC50 [11] | IC50 [12] | MBC [13] | MBEC [14] | Activity [15] | MBC [16] | MBEC [18] | also measured
1 | Oc1cc(Cl)cc2nc3ccccc3nc12 | 18.8 µM (≈ 4.34 µg/mL) | > 50 µM | 8.04 |  |  |  |  |  |  |  |  |  |  |  |  | MIC [1]: 25 µM (≈ 5.77 µg/mL); Activity [4]: Active
2 | Cc1c(Br)ccc2nc3c(O)cc(Cl)cc3nc12 | 0.78 µM (≈ 0.252 µg/mL) |  |  | 0.3 µM (≈ 0.0971 µg/mL) | 2.35 µM (≈ 0.76 µg/mL) | 6.25 µM (≈ 2.02 µg/mL) | 3.27 µM (≈ 1.06 µg/mL) | > 100 µM | > 200 µM | > 200 µM | 18.8 µM (≈ 6.08 µg/mL) | […] | <= 1% |  |  | 
3 | Oc1c(Br)c(Cl)c(Br)c2nc3c(Oc4ccccc4)cccc3nc12 | 0.2 µM (≈ 0.0961 µg/mL) | 0.15 µM (≈ 0.0721 µg/mL) |  | 0.1 µM (≈ 0.0481 µg/mL) | 0.78 µM (≈ 0.375 µg/mL) | 3.13 µM (≈ 1.5 µg/mL) | 3.01 µM (≈ 1.45 µg/mL) | > 100 µM | > 200 µM | > 200 µM | […] | 1.56 µM | 2.6% | 1.56 µM (≈ 0.75 µg/mL) | 0.39 µM | MBC [17]: 0.78 µM (≈ 0.375 µg/mL); MBEC [19]: 75 µM
4 | COCCOCCOCCOCCSc1c(Br)c(O)c2nc3cccc(C)c3nc2c1Br | 2.35 µM (≈ 1.39 µg/mL) | 3.13 µM (≈ 1.85 µg/mL) | 7.93 |  |  |  |  |  |  |  |  |  |  |  |  | 
5 | CN[C@H](CC(C)C)C(=O)N[C@H]1C(=O)N[C@@H](CC(N)=O)C(=O)N[C@H]2C(=O)N[C@H]3C(=O)N[C@H](C(=O)N[C@H](C(=O)O)c4cc(O)cc(O)c4-c4cc3ccc4O)[C@H](O)c3ccc(c(Cl)c3)Oc3cc2cc(c3O[C@@H]2O[C@H](CO)[C@@H](O)[C@H](O)[C@H]2O[C@H]2C[C@](C)(N)[C@H](O)[C@H](C)O2)Oc2ccc(cc2Cl)[C@H]1O [VANCOMYCIN] |  |  |  |  |  |  |  |  |  |  |  |  |  | 2 µM (≈ 2.9 µg/mL) | >2000 µM | MBEC [20]: >2000 µM; MBEC [21]: >2000 µM; MBC [17]: 750 µM (≈ 1090 µg/mL); MBC [22]: 11.7 µM (≈ 17 µg/mL); MBEC [19]: >2000 µM
6 | Oc1cc(Cl)cc2nc3c(Cl)cc(Cl)cc3nc12 |  |  | 6.89 | 0.3 µM (≈ 0.0899 µg/mL) | 9.38 µM (≈ 2.81 µg/mL) | 3.13 µM (≈ 0.938 µg/mL) | 2.31 µM (≈ 0.692 µg/mL) | > 100 µM | > 200 µM | > 200 µM | 18.8 µM (≈ 5.63 µg/mL) | 75 µM | <= 1% |  |  | 
7 | CCSc1c(Br)c(O)c2nc3cccc(C)c3nc2c1Br |  |  | 7.88 | 0.3 µM (≈ 0.128 µg/mL) | 0.78 µM (≈ 0.334 µg/mL) |  | 1.69 µM (≈ 0.724 µg/mL) |  | > 100 µM | > 200 µM | 50 µM (≈ 21.4 µg/mL) | 200 µM | 5.7% | 12.5 µM (≈ 5.35 µg/mL) | 3.13 µM | MIC [23]: 0.31 µM (≈ 0.133 µg/mL); MIC [24]: 0.31 µM (≈ 0.133 µg/mL); MIC [25]: 0.31 µM (≈ 0.133 µg/mL); MIC [26]: 0.31 µM (≈ 0.133 µg/mL); MIC [27]: 0.31 µM (≈ 0.133 µg/mL); MIC [28]: 0.31 µM (≈ 0.133 µg/mL)
8 | COc1cccc(OC)c1C(=O)N[C@@H]1C(=O)N2[C@@H]1SC(C)(C)[C@@H]2C(=O)O [METHICILLIN] |  |  |  |  |  |  |  |  |  |  |  |  |  |  |  | MIC [23]: ≥ 37.5 µM; MIC [24]: ≥ 37.5 µM; MIC [26]: ≥ 37.5 µM; MIC [28]: ≥ 37.5 µM
